{"data": "Published values of several laboratories", "target": "Rhodopsin kinase GRK7 (GRK7, Homo sapiens, UniProt Q8WTQ7)", "Residues used in one study (Q8WTQ7 1-553)": "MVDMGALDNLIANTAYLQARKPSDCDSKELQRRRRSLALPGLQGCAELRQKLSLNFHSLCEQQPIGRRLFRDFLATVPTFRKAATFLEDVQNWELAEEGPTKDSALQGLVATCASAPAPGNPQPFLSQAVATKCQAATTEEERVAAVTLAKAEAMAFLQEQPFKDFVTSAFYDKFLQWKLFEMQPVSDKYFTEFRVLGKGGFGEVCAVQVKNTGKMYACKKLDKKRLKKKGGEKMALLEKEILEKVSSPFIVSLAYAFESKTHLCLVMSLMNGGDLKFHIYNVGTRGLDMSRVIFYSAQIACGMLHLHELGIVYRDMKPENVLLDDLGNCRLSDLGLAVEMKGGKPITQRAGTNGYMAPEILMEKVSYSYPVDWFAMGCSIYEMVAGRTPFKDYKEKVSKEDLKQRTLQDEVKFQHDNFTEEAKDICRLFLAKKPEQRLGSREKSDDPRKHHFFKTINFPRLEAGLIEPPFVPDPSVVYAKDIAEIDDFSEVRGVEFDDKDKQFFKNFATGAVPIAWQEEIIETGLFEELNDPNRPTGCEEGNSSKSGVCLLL", "note": "Protocols differ between the studies behind these lines."}
{"Compound": "O=C(NCCCC1CCCCC1)c1ccc(CNC(=O)c2cnn(-c3ccccc3)c2C(F)(F)F)cc1", "effect on": "cell-free assay", "technique": "competition with immobilised ligand", "tested at": "0.1 µM", "remaining binding": "100%"}
{"Compound": "O=C(c1ccc(Nc2ncc(Cl)c(-c3cc4ccccc4s3)n2)cc1)N1CCC(N2CCCC2)CC1", "effect on": "binding", "technique": "competition with immobilised ligand", "tested at": "1 µM", "remaining binding": "56%"}
{"Compound": "O=C(Nc1c[nH]nc1C(=O)NC1CCNCC1)c1cc(F)cc(F)c1", "effect on": "binding", "technique": "competition with immobilised ligand", "tested at": "1 µM", "remaining binding": "84%"}
{"Compound": "O=C(Nc1ccc(Oc2ccc(F)cc2)cc1)N1CCc2ncccc2[C@H]1c1ccc(F)cc1", "effect on": "cell-free assay", "technique": "competition with immobilised ligand", "tested at": "1 µM", "remaining binding": "100%"}
{"Compound": "N[C@H]1CCN(c2nccc(-c3cnn4ncccc34)n2)C1", "effect on": "binding", "tested at": "1 µM", "remaining binding": "100%"}
{"Compound": "O=C(NCc1ncc(C(F)(F)F)cc1Cl)c1ccc2c(c1)C1(CCS(=O)(=O)CC1)[C@H](C1CC1)N2S(=O)(=O)c1ccc(F)cc1", "effect on": "cell-free assay", "technique": "competition with immobilised ligand", "tested at": "1 µM", "remaining binding": "80%"}
{"Compound": "C[C@@H](c1ccc(-n2cnc3c(N)ncnc32)cc1)N1CCc2nn(C)c(Cc3ccccc3)c2C1=O", "effect on": "binding", "technique": "competition with immobilised ligand", "tested at": "0.1 µM", "remaining binding": "72%"}
{"Compound": "CN(C)c1nccc(-c2cnc3ncccn23)n1", "effect on": "binding", "tested at": "1 µM", "remaining binding": "41%"}
{"Compound": "C=CC(=O)N1CCC(C(=O)NCC(=O)N2CCN(c3nc(-c4cnc(N)nc4C(F)F)nc(N4CCOCC4)n3)CC2)CC1", "effect on": "binding", "technique": "competition with immobilised ligand", "tested at": "1 µM", "remaining binding": "87%"}
{"Compound": "O=C(c1ccc(Nc2nccc(-c3cc4ccccc4s3)n2)cc1)N1CCC(N2CCCC2)CC1", "effect on": "binding", "technique": "competition with immobilised ligand", "tested at": "1 µM", "remaining binding": "79%"}
{"Compound": "COc1cnc(Nc2cccc(S(N)(=O)=O)c2)nc1N1CCN(c2ccccc2)CC1", "effect on": "binding", "technique": "competition with immobilised ligand", "tested at": "1 µM", "remaining binding": "58%"}
{"Compound": "CCN1CCN(Cc2ccc(C(=O)Nc3ccc(C)c(Oc4ccc5c(c4)CC(=O)N5)c3)cc2C(F)(F)F)CC1", "effect on": "binding", "technique": "competition with immobilised ligand", "tested at": "1 µM", "remaining binding": "100%"}
{"Compound": "CN(C)CC#Cc1ccc(OCCCc2sc(N3CCc4cccc(C(=O)Nc5nc6ccccc6s5)c4C3)nc2C(=O)O)c(F)c1", "effect on": "cell-free assay", "technique": "competition with immobilised ligand", "tested at": "1 µM", "remaining binding": "97%"}
{"Compound": "CN(c1nccc(-c2cnn3ncccc23)n1)C1CC1", "effect on": "binding", "tested at": "1 µM", "remaining binding": "100%"}
{"Compound": "COc1cnc(Nc2cccc(S(N)(=O)=O)c2)nc1N1CCN(c2ccccc2)C(=O)C1", "effect on": "binding", "technique": "competition with immobilised ligand", "tested at": "1 µM", "remaining binding": "61%"}
{"Compound": "CN(C)c1nccc(-c2cnn3ncccc23)n1", "effect on": "binding", "tested at": "1 µM", "remaining binding": "100%"}
{"Compound": "C[C@H](c1ccc(F)cc1)N(Cc1cccc(C(=O)O)c1)C(=O)c1cnc2ccccc2c1", "effect on": "cell-free assay", "technique": "competition with immobilised ligand", "tested at": "1 µM", "remaining binding": "100%"}
{"Compound": "O=C(NCCCN1CCOCC1)c1ccc(Nc2ncc(Cl)c(-c3ccc(Cl)s3)n2)cc1", "effect on": "binding", "technique": "competition with immobilised ligand", "tested at": "1 µM", "remaining binding": "90%"}
{"Compound": "F[C@@H]1CCN(c2nccc(-c3cnn4ncccc34)n2)C1", "effect on": "binding", "tested at": "1 µM", "remaining binding": "100%"}
{"Compound": "NS(=O)(=O)c1cc(NC(=O)Cc2ccccc2)ccc1Oc1cccc(Cl)c1", "effect on": "cell-free assay", "technique": "competition with immobilised ligand", "tested at": "1 µM", "remaining binding": "77%"}
{"Compound": "CN(C)c1ncc(F)c(-c2cnn3ncccc23)n1", "effect on": "binding", "tested at": "1 µM", "remaining binding": "100%"}
{"Compound": "c1cncc(-c2cccc(Nc3nccc(NC4CCCCC4)n3)c2)c1", "effect on": "binding", "technique": "competition with immobilised ligand", "tested at": "10 µM", "remaining binding": "16%"}
